Experimental data from different studies.
Target: Serine/threonine-protein kinase D1 (PRKD1, Homo sapiens, UniProt Q15139)
Sequence (Q15139 1-912, as in one of the studies): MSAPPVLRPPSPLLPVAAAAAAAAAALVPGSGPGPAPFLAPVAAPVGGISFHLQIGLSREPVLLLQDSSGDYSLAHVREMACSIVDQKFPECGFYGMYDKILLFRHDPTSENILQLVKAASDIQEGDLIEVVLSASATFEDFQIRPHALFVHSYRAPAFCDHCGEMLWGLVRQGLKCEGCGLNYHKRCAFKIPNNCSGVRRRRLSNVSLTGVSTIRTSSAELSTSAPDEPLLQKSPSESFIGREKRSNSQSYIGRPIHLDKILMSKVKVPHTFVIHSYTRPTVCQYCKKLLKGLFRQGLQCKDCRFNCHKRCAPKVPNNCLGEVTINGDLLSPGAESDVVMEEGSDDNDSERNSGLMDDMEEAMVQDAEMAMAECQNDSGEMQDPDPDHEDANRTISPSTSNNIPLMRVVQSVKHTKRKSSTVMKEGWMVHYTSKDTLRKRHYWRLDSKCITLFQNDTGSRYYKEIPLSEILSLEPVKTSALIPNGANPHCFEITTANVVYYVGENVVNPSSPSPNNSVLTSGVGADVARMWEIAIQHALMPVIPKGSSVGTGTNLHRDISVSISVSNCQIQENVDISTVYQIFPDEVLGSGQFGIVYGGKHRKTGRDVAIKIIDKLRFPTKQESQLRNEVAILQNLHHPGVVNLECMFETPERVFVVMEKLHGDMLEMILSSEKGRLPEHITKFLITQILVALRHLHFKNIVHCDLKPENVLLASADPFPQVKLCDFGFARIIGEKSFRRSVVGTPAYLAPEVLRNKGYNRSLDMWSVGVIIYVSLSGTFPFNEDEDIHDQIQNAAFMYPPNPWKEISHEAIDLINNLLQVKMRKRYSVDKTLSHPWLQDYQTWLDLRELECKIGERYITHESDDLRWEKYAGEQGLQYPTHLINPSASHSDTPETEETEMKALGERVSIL

With `O=S(=O)(NC1CCC(c2cc(F)ccc2F)(S(=O)(=O)c2ccc(Cl)cc2)CC1)C(F)(F)F` (centres unmarked) the remaining binding was 100% (cell-free assay, competition with immobilised ligand; 1 µM).
For `c1cncc(-c2cccc(Nc3nccc(NC4CCCCC4)n3)c2)c1`, the remaining binding was 11% (binding, competition with immobilised ligand; 10 µM).
`CNC(=O)[C@@H]1CC[C@@H](n2c(-c3ccc4cnccc4c3)nc3ccc(C(=O)NCc4cccc(C(N)=O)c4)cc32)C1` gave a remaining binding of 100% (binding, competition with immobilised ligand; 1 µM).
The remaining binding of `COc1ccnn2ncc(-c3ccnc(N(C)C)n3)c12` is reported as 100% (binding; 1 µM).
`O=C(Nc1c[nH]nc1C(=O)NC1CCNCC1)c1cc(F)cc(F)c1` has a remaining binding of 94% (binding, competition with immobilised ligand; 1 µM).
`c1cnn2ncc(-c3ccnc(N4CCC45COC5)n3)c2c1` gave a remaining binding of 87% (binding; 1 µM).
For `CS(=O)(=O)N1CCCC(NC(=O)[C@H](CCC2CCCCC2)NC(=O)c2ccc(CNC(=O)c3cnc4ccccn34)cc2)C1` (some centres unmarked), the remaining binding was 93% (cell-free assay, competition with immobilised ligand; 0.1 µM).
`COc1ncc2cc3ccccc3nc2c1C#N` gave a remaining binding of 87% (cell-free assay, competition with immobilised ligand; 5 µM).
`C=CC(=O)N1CCC(C(=O)NCC(=O)N2CCN(c3nc(-c4cnc(N)nc4C(F)F)nc(N4CCOCC4)n3)CC2)CC1` has a remaining binding of 90% (binding, competition with immobilised ligand; 1 µM).
For `CN(c1nccc(-c2cnn3ncccc23)n1)C1CC1`, the remaining binding was 100% (binding; 1 µM).
`Nc1ncc2c(n1)-c1c([nH]c3ccc(C#CC4CC4)cc13)CCCC2` gave a remaining binding of 100% (binding, competition with immobilised ligand; 1 µM).
With `C[C@@]1(Cc2ccc(C#N)cc2)C(=O)N(c2cc(Cl)cc(Cl)c2)c2ncc(C(=O)NC3(c4nc(C5CCC5)no4)CC3)n21` the remaining binding was 86% (cell-free assay, competition with immobilised ligand; 1 µM).
The remaining binding of `CN(C)c1nccc(-c2cnn3ncccc23)n1` is reported as 57% (binding; 1 µM).
The remaining binding of `CC1=C(C#N)C(c2ccc3c(c2)c(NC(=O)c2ccccc2C)nn3C)C(C#N)=C(C)N1` is reported as 92% (cell-free assay, competition with immobilised ligand; 1 µM).
The remaining binding of `O=C(NCCCN1CCOCC1)c1ccc(Nc2ncc(Cl)c(-c3ccc(Cl)s3)n2)cc1` is reported as 30% (binding, competition with immobilised ligand; 1 µM).
For `Cc1cc(NC(=O)c2cccc(S(F)(F)(F)(F)F)c2)cc(-n2ccn3nc(-c4cccnc4)cc23)c1`, the remaining binding was 100% (cell-free assay, competition with immobilised ligand; 1 µM).
`N[C@H]1CCN(c2nccc(-c3cnn4ncccc34)n2)C1` gave a remaining binding of 65% (binding; 1 µM).
With `CO[C@@H](C)c1c(Nc2ccc([C@H](N(C)C(=O)C3CCS(=O)(=O)CC3)C(F)(F)F)cc2)cnc2cc(Cl)nn12` the remaining binding was 100% (cell-free assay, competition with immobilised ligand; 1 µM).
For `CN(C)c1nccc(-c2cnc3ncccn23)n1`, the remaining binding was 61% (binding; 1 µM).
`O=C(NCCCN1CCOCC1)c1ccc(Nc2nccc(-c3cc4ccccc4s3)n2)cc1` gave a remaining binding of 47% (binding, competition with immobilised ligand; 1 µM).
